# Results taken from ChEMBL document CHEMBL1143047, “Aminoglycoside antibiotic derivatives: preparation and evaluation of toxicity on cochlea and vestibular tissues and antimicrobial activity” (Bioorg Med Chem, 2007).
# The source made the active and inactive calls.
# Experiments:
# Cavia porcellus [1] = species on record: Cavia porcellus; test: Ototoxicity assessed as cochlear inner cells damage in Albino guinea pig with transtympanic application in right ear relative to left ear control; type: toxicity, organism-based; set-up: concentration or dose not given beside the values; details: other
# How it was run: (§1)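 Albino guinea pigs (400–600 g) screened by Preyer reflex and otoscopy, with DPOAE/BEAP thresholds up to 5 dB in both ears under ketamine 65 mg/kg. Right ear got a transtympanic sample (0.08–0.10 mL, 0.22 mmol/mL, in water or DMSO); left ear got saline or DMSO; 06 animals. Cochlear hair cells and vestibule (semicircular channels, utriculus, sacculus) scored by SEM after glutaraldehyde/osmium fixation.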
# Cavia porcellus [2] = species on record: Cavia porcellus; test: Ototoxicity assessed as cochlear outer cells damage in Albino guinea pig with transtympanic application in right ear relative to left ear control; type: toxicity, organism-based; set-up: concentration or dose not given beside the values; details: other; how it was run: as §1
# Cavia porcellus [3] = species on record: Cavia porcellus; test: Ototoxicity assessed as vestibular damage in Albino guinea pig with transtympanic application in right ear relative to left ear control; type: toxicity, organism-based; set-up: concentration or dose not given beside the values; details: in vivo, other; how it was run: as §1
# Staphylococcus aureus = test: Antimicrobial activity against Staphylococcus aureus ATCC 6538 at 15 mg/ml after 24 hrs by micro dilution method; type: functional, organism-based
# How it was run: (§2)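 Broth microdilution with about 5 × 10^4 CFU/mL per well. Compounds were dissolved in sterile water or in 10% DMSO/water and tested at 15 mg/mL in duplicate. Incubation was 24 h at 35 °C. Growth was scored qualitatively by medium turbidity (growth or no growth) against an inoculated-medium positive control and a medium-only negative control.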
# Escherichia coli = test: Antimicrobial activity against Escherichia coli ATCC 25922 at 15 mg/ml after 24 hrs by micro dilution method; type: functional, organism-based; how it was run: as §2
# [4] = tested on: Staphylococcus epidermidis; test: Antimicrobial activity against Staphylococcus epidermidis ATCC 12228 at 15 mg/ml after 24 hrs by micro dilution method; type: functional, organism-based; how it was run: as §2
# Pseudomonas aeruginosa = test: Antimicrobial activity against Pseudomonas aeruginosa ATCC 27853 at 15 mg/ml after 24 hrs by micro dilution method; type: functional, organism-based; how it was run: as §2
# Micrococcus luteus = test: Antimicrobial activity against Micrococcus luteus ATCC 9341 at 15 mg/ml after 24 hrs by micro dilution method; type: functional, organism-based; how it was run: as §2
SMILES,Activity (Cavia porcellus [1]) [%],Activity (Cavia porcellus [2]) [%],Activity (Cavia porcellus [3]) [%],Activity (Staphylococcus aureus),Activity (Escherichia coli),Activity [4],Activity (Pseudomonas aeruginosa),Activity (Micrococcus luteus)
COc1ccc(/C=N\[C@H]2[C@@H](O[C@@H]3[C@@H](O)[C@H](O)[C@@H](/N=C/c4ccc(OC)cc4)C[C@H]3/N=C/c3ccc(OC)cc3)O[C@H](C/N=C/c3ccc(OC)cc3)[C@@H](O)[C@@H]2O)cc1,100,0,0,,,,,
COC(=O)NC[C@H]1O[C@H](O[C@@H]2[C@@H](O)[C@H](O)[C@@H](NC(=O)OC)C[C@H]2NC(=O)OC)[C@H](NC(=O)OC)[C@@H](O)[C@@H]1O,0,0,0,,,,,
NC[C@@H]1O[C@H](O[C@H]2[C@@H](O)[C@H](O[C@@H]3[C@@H](O)[C@H](N)C[C@H](N)[C@H]3O[C@H]3O[C@H](CN)[C@@H](O)[C@H](O)[C@H]3N)O[C@@H]2CO)[C@H](N)[C@@H](O)[C@@H]1O [FRAMYCETIN],0,100,50,Active,Active,Active,Active,Active
N[C@@H]1C[C@H](N)[C@@H](O)[C@H](O)[C@H]1O,0,0,0,inactive,inactive,inactive,inactive,Active
CC(=O)NC[C@H]1O[C@H](O[C@@H]2[C@@H](O)[C@H](O)[C@@H](NC(C)=O)C[C@H]2NC(C)=O)[C@H](NC(C)=O)[C@@H](O)[C@@H]1O,0,0,0,Active,Active,Active,inactive,Active
O=C(NC[C@H]1O[C@H](O[C@@H]2[C@@H](O)[C@H](O)[C@@H](NC(=O)OCc3ccccc3)C[C@H]2NC(=O)OCc2ccccc2)[C@H](NC(=O)OCc2ccccc2)[C@@H](O)[C@@H]1O)OCc1ccccc1,0,100,0,,,,,
NC[C@H]1O[C@H](O[C@H]2[C@H](O)[C@@H](O)[C@H](N)C[C@@H]2N)[C@H](N)[C@@H](O)[C@@H]1O [NEAMINE],0,100,100,Active,Active,Active,Active,Active
COC1OC[C@@H](O)[C@@H](O[C@H]2O[C@@H](CN)[C@@H](O)[C@H](O)[C@H]2N)[C@H]1O (some centres undefined) [METHYL-NEOBIOSAMINIDE B],0,0,100,Active,Active,Active,Active,Active
